Assay results as given in ChEMBL document CHEMBL4706507, “Chromones bearing amino acid residues: Easily accessible and potent inhibitors of the breast cancer resistance protein ABCG2” (Eur J Med Chem, 2020).

Legend:
[1] = molecular target: T1, Broad substrate specificity ATP-binding cassette transporter ABCG2 (Homo sapiens, UniProt Q9UNQ0); assay: Inhibition of ABCG2 (unknown origin) in HEK293 cells assessed as maximal inhibition of mitoxantrone efflux by fluorescence based flow cytometry; type: cell-based
T1 sequence (Q9UNQ0 whole entry): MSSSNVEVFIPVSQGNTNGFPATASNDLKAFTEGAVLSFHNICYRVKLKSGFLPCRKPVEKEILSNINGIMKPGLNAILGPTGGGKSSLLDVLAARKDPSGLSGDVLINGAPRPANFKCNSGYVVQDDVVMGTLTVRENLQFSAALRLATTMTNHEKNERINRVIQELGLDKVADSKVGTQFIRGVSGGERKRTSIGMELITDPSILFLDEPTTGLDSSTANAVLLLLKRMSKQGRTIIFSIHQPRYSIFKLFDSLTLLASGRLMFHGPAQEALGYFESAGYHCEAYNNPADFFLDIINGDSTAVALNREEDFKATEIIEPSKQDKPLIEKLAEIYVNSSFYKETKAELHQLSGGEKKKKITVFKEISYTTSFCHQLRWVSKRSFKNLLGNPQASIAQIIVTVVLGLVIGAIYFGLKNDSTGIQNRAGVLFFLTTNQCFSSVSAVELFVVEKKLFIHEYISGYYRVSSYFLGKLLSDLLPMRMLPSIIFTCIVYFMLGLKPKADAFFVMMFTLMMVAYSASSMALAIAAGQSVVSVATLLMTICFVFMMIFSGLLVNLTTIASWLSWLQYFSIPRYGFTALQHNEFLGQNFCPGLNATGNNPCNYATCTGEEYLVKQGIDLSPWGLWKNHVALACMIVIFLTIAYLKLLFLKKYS
In short: (§1)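 Efflux assay in HEK293-ABCG2 cells, with parental HEK293 cells as negative control. Cells seeded at 5×10^4/well overnight, then given compound plus 4 µM mitoxantrone (0.5% DMSO) for 30 min at 37 °C. Cells washed, trypsinized and resuspended in cold DPBS with 2% BSA.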

[2] = Cytotoxicity against human HEK293 cells assessed as cell viability at 10 uM measured after 72 hrs by MTT assay; type: cell-based; conditions: read-out: Activity
ABCB1 [3] = molecular target: T2, ABCB1 (Homo sapiens, UniProt P08183); assay: Inhibition of ABCB1 (unknown origin) expressed in NIH/3T3 cells assessed as maximal inhibition at 1 uM by FACS based flow cytometry
ABCB1 [4] = molecular target: T2, ABCB1; assay: Inhibition of ABCB1 (unknown origin) expressed in NIH/3T3 cells assessed as maximal inhibition at 10 uM by FACS based flow cytometry
ABCC1 (MRP1) [5] = molecular target: T3, ABCC1 (MRP1) (Homo sapiens, UniProt P33527); assay: Inhibition of ABCC1 (unknown origin) expressed in Flp-In-293 cells assessed as maximal inhibition at 1 uM by FACS based flow cytometry
ABCG2 = molecular target: T4, ABCG2 (Homo sapiens, UniProt Q9UNQ0); assay: (§2) Inhibition of ABCG2 (unknown origin) in HEK293 cells assessed as maximal inhibition of mitoxantrone efflux at 1 uM by fluorescence based flow cytometry relative to control; type: cell-based; conditions: HEK293 cells with ABCG2, probe mitoxantrone, read-out: Imax; in short: as §1
T4 sequence (Q9UNQ0 whole entry): T1 sequence (Q9UNQ0 whole entry)

[6] = molecular target: T1, Broad substrate specificity ATP-binding cassette transporter ABCG2; assay: as §2; type: cell-based; conditions: hek293, 1 µM; in short: as §1
[7] = molecular target: T1, Broad substrate specificity ATP-binding cassette transporter ABCG2; assay: Inhibition of ABCG2 (unknown origin) expressed in HEK293 cells assessed as maximal inhibition at 1 uM by FACS based flow cytometry; conditions: hek293, 1 µM
[8] = Cytotoxicity against human HEK293 cells assessed as cell viability at 20 uM measured after 72 hrs by MTT assay; type: cell-based; conditions: read-out: Activity
ABCC1 (MRP1) [9] = molecular target: T3, ABCC1 (MRP1); assay: Inhibition of ABCC1 (unknown origin) expressed in Flp-In-293 cells assessed as maximal inhibition at 10 uM by FACS based flow cytometry

T2 sequence (P08183 whole entry): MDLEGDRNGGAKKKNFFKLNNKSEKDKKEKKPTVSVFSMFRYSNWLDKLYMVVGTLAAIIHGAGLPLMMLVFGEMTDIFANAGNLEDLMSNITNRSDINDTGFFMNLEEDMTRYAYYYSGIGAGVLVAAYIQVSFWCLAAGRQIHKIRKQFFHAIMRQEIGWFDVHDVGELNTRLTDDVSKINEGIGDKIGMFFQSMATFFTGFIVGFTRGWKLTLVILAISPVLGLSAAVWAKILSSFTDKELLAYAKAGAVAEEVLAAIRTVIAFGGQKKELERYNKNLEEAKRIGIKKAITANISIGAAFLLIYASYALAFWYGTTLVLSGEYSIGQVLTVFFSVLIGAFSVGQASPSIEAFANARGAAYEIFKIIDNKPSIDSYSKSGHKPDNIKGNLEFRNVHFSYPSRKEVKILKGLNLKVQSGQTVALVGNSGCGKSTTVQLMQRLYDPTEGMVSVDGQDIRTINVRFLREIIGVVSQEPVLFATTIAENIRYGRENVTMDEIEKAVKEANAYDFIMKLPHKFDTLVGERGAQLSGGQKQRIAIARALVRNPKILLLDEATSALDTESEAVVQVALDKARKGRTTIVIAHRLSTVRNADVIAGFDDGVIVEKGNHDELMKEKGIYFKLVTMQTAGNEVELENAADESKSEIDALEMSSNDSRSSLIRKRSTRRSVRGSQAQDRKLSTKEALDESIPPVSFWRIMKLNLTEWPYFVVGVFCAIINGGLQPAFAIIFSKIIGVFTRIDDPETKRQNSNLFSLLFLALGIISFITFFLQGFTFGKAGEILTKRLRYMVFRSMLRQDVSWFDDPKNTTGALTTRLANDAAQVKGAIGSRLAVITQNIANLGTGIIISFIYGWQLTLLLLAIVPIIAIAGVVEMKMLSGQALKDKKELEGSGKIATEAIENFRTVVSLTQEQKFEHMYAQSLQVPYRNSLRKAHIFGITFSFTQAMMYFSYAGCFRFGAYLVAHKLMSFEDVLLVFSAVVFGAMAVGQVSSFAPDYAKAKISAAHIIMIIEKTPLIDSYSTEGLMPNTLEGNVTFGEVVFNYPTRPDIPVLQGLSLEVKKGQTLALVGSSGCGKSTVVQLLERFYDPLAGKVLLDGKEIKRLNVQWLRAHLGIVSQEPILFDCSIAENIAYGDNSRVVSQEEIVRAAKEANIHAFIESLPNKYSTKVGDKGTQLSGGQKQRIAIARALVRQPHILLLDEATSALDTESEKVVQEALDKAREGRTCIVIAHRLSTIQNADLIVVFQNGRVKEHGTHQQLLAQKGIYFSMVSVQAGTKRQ
T3 sequence (P33527 whole entry): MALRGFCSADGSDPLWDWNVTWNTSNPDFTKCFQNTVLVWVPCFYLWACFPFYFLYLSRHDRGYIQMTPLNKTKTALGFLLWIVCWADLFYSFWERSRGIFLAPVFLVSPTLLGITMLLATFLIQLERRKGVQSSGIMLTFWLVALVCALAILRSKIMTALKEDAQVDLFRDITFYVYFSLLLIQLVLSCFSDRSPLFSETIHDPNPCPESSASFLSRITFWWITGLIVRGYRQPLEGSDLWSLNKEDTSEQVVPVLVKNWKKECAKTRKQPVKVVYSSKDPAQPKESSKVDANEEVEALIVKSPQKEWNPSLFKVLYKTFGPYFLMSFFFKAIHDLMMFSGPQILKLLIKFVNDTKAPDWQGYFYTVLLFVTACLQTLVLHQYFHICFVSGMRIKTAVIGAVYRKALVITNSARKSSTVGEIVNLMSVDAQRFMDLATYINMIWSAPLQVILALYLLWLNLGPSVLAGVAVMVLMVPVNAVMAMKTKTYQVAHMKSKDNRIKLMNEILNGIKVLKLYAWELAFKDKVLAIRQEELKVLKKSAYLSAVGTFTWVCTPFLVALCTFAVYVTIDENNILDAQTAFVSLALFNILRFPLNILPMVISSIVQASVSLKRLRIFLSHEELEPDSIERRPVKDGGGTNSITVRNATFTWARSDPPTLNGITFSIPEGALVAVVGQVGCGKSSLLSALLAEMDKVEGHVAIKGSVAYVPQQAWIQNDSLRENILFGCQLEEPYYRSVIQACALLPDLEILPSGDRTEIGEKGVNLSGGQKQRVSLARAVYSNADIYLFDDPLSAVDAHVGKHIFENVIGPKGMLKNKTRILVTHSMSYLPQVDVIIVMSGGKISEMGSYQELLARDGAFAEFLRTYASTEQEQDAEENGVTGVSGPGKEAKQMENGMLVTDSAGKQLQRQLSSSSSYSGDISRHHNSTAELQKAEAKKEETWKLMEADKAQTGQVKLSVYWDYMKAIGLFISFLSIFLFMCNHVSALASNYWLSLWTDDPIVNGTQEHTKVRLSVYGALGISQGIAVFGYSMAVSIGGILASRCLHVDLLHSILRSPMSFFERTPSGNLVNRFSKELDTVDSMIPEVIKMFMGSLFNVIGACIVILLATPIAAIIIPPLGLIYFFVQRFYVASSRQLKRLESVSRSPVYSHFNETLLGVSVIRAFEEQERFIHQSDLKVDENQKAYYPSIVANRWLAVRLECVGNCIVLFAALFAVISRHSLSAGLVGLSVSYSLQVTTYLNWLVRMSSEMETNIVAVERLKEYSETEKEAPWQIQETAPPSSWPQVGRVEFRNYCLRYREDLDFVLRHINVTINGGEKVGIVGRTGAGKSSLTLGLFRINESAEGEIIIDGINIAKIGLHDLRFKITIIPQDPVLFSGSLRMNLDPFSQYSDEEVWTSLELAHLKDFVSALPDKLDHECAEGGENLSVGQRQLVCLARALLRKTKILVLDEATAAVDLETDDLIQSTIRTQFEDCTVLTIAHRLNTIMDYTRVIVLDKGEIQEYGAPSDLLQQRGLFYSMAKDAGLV

SMILES | EC50 [1] | viability at 72 h, 10 µM [2] | inhibition at 1 µM (ABCB1 [3]) | inhibition at 10 µM (ABCB1 [4]) | inhibition at 1 µM (ABCC1 (MRP1) [5]) | Emax at 1 µM (ABCG2) | Imax [6] | inhibition (INH) [7] | viability at 72 h, 20 µM [8] | inhibition at 10 µM (ABCC1 (MRP1) [9])
COC(=O)[C@H](Cc1ccccc1)NC(=O)c1cc(=O)c2c(OCc3ccccc3Br)cccc2o1 | 100 nM | 82% | 5% | 6% | 26% | – | – | – | – | –
CC[C@@H](C)[C@H](NC(=O)c1cc(=O)c2c(OCc3ccc(Br)cc3)cccc2o1)C(=O)OC | 590 nM | – | – | – | – | 115% | – | – | – | –
COC(=O)[C@H](Cc1c[nH]c2ccccc12)NC(=O)c1cc(=O)c2c(OCc3ccccc3Br)cccc2o1 | 600 nM | 88% | 7% | 5% | 23% | – | 94% | 94% | – | –
COC(=O)[C@H](CC(C)C)NC(=O)c1cc(=O)c2c(OCc3ccccc3Br)cccc2o1 | 140 nM | 87% | 7% | 5% | 20% | – | 115% | 115% | – | –
CC[C@@H](C)[C@H](NC(=O)c1cc(=O)c2c(OCc3ccccc3Br)cccc2o1)C(=O)N[C@H](C(=O)OC)C(C)C | 70 nM | – | 0% | 0% | 11% | – | 85% | 85% | 102% | –
COC(=O)[C@H](Cc1ccccc1)NC(=O)c1cc(=O)c2c(OCc3ccc(Br)cc3)cccc2o1 | 270 nM | 84% | 6% | 7% | 23% | – | – | – | – | –
COC(=O)[C@H](Cc1c[nH]c2ccccc12)NC(=O)c1cc(=O)c2c(OCc3ccc(Br)cc3)cccc2o1 | 480 nM | 77% | 7% | 6% | 10.3% | – | 96% | 96% | – | –
CC[C@@H](C)[C@H](NC(=O)c1cc(=O)c2c(OCc3ccc(Br)cc3)cccc2o1)C(=O)N[C@H](C(=O)OC)C(C)C | 250 nM | – | 2% | 11% | 12% | – | 72% | 72% | 89% | –
COC(=O)[C@@H](NC(=O)c1cc(=O)c2c(OCc3ccccc3Br)cccc2o1)C(C)C | 50 nM | 76% | 8% | 7% | 13% | – | 87% | 87% | – | –
CC[C@@H](C)[C@H](NC(=O)c1cc(=O)c2c(OCc3ccc(Br)cc3)cccc2o1)C(=O)N[C@@H](CC(C)C)C(=O)OC | 110 nM | – | 4% | 6% | 11% | – | 52% | 52% | 101% | –
COC(=O)[C@@H](Cc1c[nH]c2ccccc12)NC(=O)c1cc(=O)c2c(OCc3ccc(Br)cc3)cccc2o1 | 290 nM | 102% | 7% | 6% | 11.9% | – | 85% | 85% | – | –
CC[C@@H](C)[C@H](NC(=O)c1cc(=O)c2c(OCc3ccccc3Br)cccc2o1)C(=O)OC | 100 nM | – | – | – | 5% | – | 78% | 78% | – | –
CC[C@@H](C)[C@H](NC(=O)c1cc(=O)c2c(OCc3ccccc3Br)cccc2o1)C(=O)N[C@@H](CC(C)C)C(=O)OC | 70 nM | – | 2% | 2% | 10% | – | 83% | 83% | 104% | 13%
